Calls of active or inactive are those of the source. No cut-off for these calls is given here.
Tests used:
[1] = tested on: Rattus norvegicus; test: Antifertility activity in rat at 5 mg/day administered for 7 days; type: functional, organism-based
Outline: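 Rat antifertility test: 5 mg/rat/day given for 7 days to two female rats.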

[2] = species on record: Rattus norvegicus; test: CNS activity in rat assessed as gross behaviour; type: ADME, organism-based; conditions: in vivo

**Q.** How did the Activity [1] turn out when `CCOC(=O)CCCCCOC1=NN(c2cccc(OC)c2)CC1` was run?
**A.** Its Activity is “inactive”.

**Q.** What about the Activity [2] of the same molecule?
**A.** The Activity was “Non-toxic”.

**Q.** Which Activity [1] does the source give for `COc1cccc(N2CCC(=O)N2CCCC(=O)c2ccc(F)cc2)c1` here?
**A.** Its Activity is “inactive”.

**Q.** And the Activity [2]?
**A.** Its Activity is “Non-toxic”.

**Q.** How did the Activity [1] turn out when `CCOC(=O)COC1=NN(c2cccc(C(F)(F)F)c2)CC1` was run?
**A.** Its Activity is “inactive”.

**Q.** What about the Activity [2] of the same molecule?
**A.** The Activity was “Non-toxic”.

**Q.** `CCOC(=O)COC1=NN(c2cccc(Cl)c2)CC1` was tested. Which Activity [1] did it give?
**A.** The Activity was “inactive”.

**Q.** And the Activity [2]?
**A.** The Activity was “Non-toxic”.

**Q.** Which results are given for `COc1cccc(N2CCC(=O)N2)c1`?
**A.** Activity [1]: inactive; Activity [2]: Non-toxic

**Q.** Which Activity [1] does the source give for `CCCCOc1cccc(N2CCC(=O)N2)c1` here?
**A.** Its Activity is “inactive”.

**Q.** And the Activity [2]?
**A.** Its Activity is “Non-toxic”.

**Q.** `O=C1CCN(c2cccc(C(F)(F)F)c2)N1` was tested. Which Activity [1] did it give?
**A.** Its Activity is “inactive”.

**Q.** And the Activity [2]?
**A.** Its Activity is “Non-toxic”.

**Q.** Which Activity [1] does the source give for `COc1cccc(N2CCC(=O)N2CCCC(O)c2ccc(F)cc2)c1` (stereo not drawn) here?
**A.** Its Activity is “inactive”.

**Q.** And the Activity [2]?
**A.** The Activity was “Non-toxic”.

**Q.** Which results are given for `O=C1CCN(c2cccc(Cl)c2)N1`?
**A.** Activity [1]: inactive; Activity [2]: Non-toxic

Reference: ChEMBL document CHEMBL3271975, “Synthesis and biological activity of a series of 1-aryl-3-pyrazolidinones” (J Med Chem, 1976)
